Source: ChEMBL document CHEMBL1129593, “Halogenated mazindol analogs as potential inhibitors of the cocaine binding site at the dopamine transporter” (J Med Chem, 1996)

Experiments:
[1] = target: T1, Sodium-dependent dopamine transporter (Rattus norvegicus, UniProt P23977); experiment: Inhibition of [3H]WIN-35428 binding to the dopamine transporter in rat brain; type: tissue-based
Method in brief: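 Striatal tissue from male Sprague-Dawley rats (200-250 g), 0.1 mg original wet weight per tube. Nonspecific binding was defined with 30 µM (R)-(-)-cocaine. Stopped by filtration through polyethylenimine-soaked GF/B filters with three ice-cold buffer washes. Equilibrium binding analysis.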

[2] = target: T1, Sodium-dependent dopamine transporter; experiment: Inhibition of [3H]dopamine uptake at the dopamine transporter in rat striatal tissue; type: functional, tissue-based, Striatum
Method in brief: (§1)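 Crude synaptosomes were made from rat striatum: homogenised in 0.32 M sucrose, spun at 800g for 10 min, then at 27000g for 20 min. They were resuspended in Krebs-Hepes (pH 7.35) containing NaCl, KCl, KH₂PO₄, CaCl₂, MgSO₄, Hepes, glucose, ascorbic acid and nialamide. Preincubated with compound for 10 min at 30 °C, then given [³H]dopamine for 10 min and filtered.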

[3] = target: Sodium-dependent dopamine transporter (Rattus norvegicus) (UniProt P23977); experiment: The ratio of uptake/binding at Dopamine transporter; type: functional
Sodium-dependent dopamine transporter (Rattus norvegicus), sequence (P23977 whole entry): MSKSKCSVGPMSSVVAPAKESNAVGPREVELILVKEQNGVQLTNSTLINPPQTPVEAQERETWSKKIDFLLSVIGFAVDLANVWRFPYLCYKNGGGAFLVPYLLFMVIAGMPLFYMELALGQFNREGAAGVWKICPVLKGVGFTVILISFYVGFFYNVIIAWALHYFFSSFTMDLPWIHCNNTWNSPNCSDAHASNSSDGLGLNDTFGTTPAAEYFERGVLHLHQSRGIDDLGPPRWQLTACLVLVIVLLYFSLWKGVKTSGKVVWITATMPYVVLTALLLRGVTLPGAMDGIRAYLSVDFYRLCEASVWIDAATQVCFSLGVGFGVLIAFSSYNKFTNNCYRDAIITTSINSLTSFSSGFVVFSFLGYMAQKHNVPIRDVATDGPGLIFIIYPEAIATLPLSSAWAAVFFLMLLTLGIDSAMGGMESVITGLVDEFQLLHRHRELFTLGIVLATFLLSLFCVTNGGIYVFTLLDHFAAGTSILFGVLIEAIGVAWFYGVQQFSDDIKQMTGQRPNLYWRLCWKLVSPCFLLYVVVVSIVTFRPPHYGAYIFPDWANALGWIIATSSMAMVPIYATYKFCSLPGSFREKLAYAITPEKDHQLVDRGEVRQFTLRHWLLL

[4] = target: Norepinephrine transporter (Rattus norvegicus) (UniProt Q9WTR4); experiment: Compound was tested for inhibition of [3H]-DMI binding at the Norepinephrine transporter in rat cortical membranes at (10e-5) M; type: cell membranes; settings: Membrane; concentration not given here
Norepinephrine transporter (Rattus norvegicus), sequence (Q9WTR4 as listed by the source): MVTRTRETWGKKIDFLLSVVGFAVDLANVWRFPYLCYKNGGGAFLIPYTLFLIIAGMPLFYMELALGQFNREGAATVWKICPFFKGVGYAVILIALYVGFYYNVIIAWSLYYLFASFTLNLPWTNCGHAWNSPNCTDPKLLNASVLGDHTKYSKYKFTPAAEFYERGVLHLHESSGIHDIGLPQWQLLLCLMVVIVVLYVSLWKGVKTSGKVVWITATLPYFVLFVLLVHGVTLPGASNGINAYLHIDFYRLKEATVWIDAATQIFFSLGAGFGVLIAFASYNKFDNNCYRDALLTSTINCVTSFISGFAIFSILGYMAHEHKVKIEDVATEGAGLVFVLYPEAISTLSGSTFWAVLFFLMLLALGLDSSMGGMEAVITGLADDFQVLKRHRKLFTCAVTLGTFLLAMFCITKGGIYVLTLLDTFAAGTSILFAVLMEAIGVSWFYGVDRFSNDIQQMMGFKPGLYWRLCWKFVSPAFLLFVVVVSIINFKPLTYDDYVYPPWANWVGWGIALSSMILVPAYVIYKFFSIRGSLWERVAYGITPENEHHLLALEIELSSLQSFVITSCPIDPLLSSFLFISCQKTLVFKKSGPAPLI

[5] = target: T2, Sodium-dependent serotonin transporter (Rattus norvegicus, UniProt P31652); experiment: Compound was tested for inhibition of [3H]citalopram binding at the serotonin transporter in rat fore brain membranes; type: cell membranes, Membrane
T2 sequence (P31652 whole entry): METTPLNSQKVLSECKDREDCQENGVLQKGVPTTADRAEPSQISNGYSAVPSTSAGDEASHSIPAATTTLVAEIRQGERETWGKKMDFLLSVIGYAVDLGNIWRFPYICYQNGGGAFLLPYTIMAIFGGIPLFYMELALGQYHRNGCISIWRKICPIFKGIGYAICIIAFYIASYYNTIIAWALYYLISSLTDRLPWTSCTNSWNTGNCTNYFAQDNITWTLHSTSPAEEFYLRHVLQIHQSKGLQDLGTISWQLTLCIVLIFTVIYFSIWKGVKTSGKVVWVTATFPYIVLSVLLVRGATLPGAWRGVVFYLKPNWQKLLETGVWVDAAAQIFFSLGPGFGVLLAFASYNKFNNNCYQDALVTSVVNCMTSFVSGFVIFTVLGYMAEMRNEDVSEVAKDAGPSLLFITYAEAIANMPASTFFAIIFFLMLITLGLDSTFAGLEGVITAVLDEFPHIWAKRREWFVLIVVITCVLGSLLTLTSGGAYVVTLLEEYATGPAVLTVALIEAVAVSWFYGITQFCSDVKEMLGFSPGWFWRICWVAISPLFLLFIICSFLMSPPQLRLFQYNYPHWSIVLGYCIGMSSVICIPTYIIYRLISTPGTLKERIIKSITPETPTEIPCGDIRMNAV

[6] = target: T1, Sodium-dependent dopamine transporter; experiment: Compound was tested for inhibition of [3H]dopamine uptake at the dopamine transporter in rat […] tissue; type: tissue-based, Striatum; method in brief: as §1
[7] = target: Norepinephrine transporter (Rattus norvegicus) (UniProt Q9WTR4); experiment: Compound was tested for inhibition of [3H]DMI binding at the Norepinephrine transporter in rat cortical membranes at (10e-5) M; type: cell membranes; settings: Membrane; concentration not given here
[8] = target: T2, Sodium-dependent serotonin transporter; experiment: Compound was tested for inhibition of [3H]5-HT reuptake at Serotonin transporter

T1 sequence (P23977 whole entry): as the sequence (P23977 whole entry) above

Q: For `OC1(c2ccc(Cl)c(Cl)c2)c2ccccc2C2=NCCN21` (stereo not given), which IC50 [1] is on record?
A: Its IC50 is 0.0025 µM.

Q: What about the IC50 [2] of the same compound?
A: Its IC50 is 0.0014 µM.

Q: What about the Uptake/Binding ratio [3] of the same compound?
A: Its Uptake/Binding ratio is 0.6.

Q: For `OC1(c2ccc(Cl)cc2Cl)c2ccccc2C2=NCCN21` (stereo not given), which IC50 [1] is on record?
A: Its IC50 is 0.0765 µM.

Q: And the IC50 [2]?
A: The IC50 was 0.092 µM.

Q: What about the Uptake/Binding ratio [3] of the same compound?
A: Its Uptake/Binding ratio is 1.2.

Q: How did the IC50 [1] turn out when `OC1(c2ccccc2)c2c(Cl)cccc2C2=NCCN21` (stereo not given) was run?
A: The IC50 was 0.0572 µM.

Q: And the IC50 [2]?
A: The IC50 was 0.058 µM.

Q: `OC1(c2ccccc2)c2cc(Cl)ccc2C2=NCCN21` (stereo not given) was tested. Which IC50 [1] did it give?
A: The IC50 was 0.0864 µM.

Q: And the IC50 [2]?
A: The IC50 was 0.055 µM.

Q: And the Uptake/Binding ratio [3]?
A: Its Uptake/Binding ratio is 0.6.

Q: How did the IC50 [1] turn out when `OC1(c2ccc(Cl)c(Cl)c2)c2ccccc2C2=NCCCCN21` (stereo not given) was run?
A: Its IC50 is 0.0017 µM.

Q: And the IC50 [2]?
A: The IC50 was 0.00026 µM.

Q: And the Uptake/Binding ratio [3]?
A: Its Uptake/Binding ratio is 0.2.

Q: `OC1(c2ccccc2)c2ccccc2C2=NCCCCN21` (stereo not given) was tested. Which IC50 [1] did it give?
A: Its IC50 is 0.0059 µM.

Q: What about the IC50 [2] of the same compound?
A: The IC50 was 0.011 µM.

Q: And the Uptake/Binding ratio [3]?
A: Its Uptake/Binding ratio is 2.

Q: Which IC50 [1] does the source give for `OC1(c2ccc(Cl)cc2)c2ccccc2C2=NCCCN21` (stereo not given) here?
A: Its IC50 is 0.0017 µM.

Q: And the IC50 [2]?
A: Its IC50 is 0.0014 µM.

Q: What about the Uptake/Binding ratio [3] of the same compound?
A: Its Uptake/Binding ratio is 0.8.

Q: What about the inhibition [4] of the same compound?
A: The inhibition was 62.8%.

Q: And the IC50 [5]?
A: The IC50 was 1.04 µM.

Q: `OC1(c2ccc(I)cc2)c2ccccc2C2=NCCN21` (stereo not given) was tested. Which IC50 [1] did it give?
A: Its IC50 is 0.0172 µM.

Q: What about the IC50 [2] of the same compound?
A: Its IC50 is 0.014 µM.

Q: And the Uptake/Binding ratio [3]?
A: Its Uptake/Binding ratio is 0.8.

Q: What does the source list for `OC1(c2ccc(F)cc2)c2cc(Cl)ccc2C2=NCCN21` (stereo not given)?
A: IC50 [1]: 0.0528 µM; IC50 [2]: 0.053 µM; Uptake/Binding ratio [3]: 1

Q: Which IC50 [1] does the source give for `OC1(c2ccc(F)cc2)c2ccccc2C2=NCCCN21` (stereo not given) here?
A: The IC50 was 0.0032 µM.

Q: And the IC50 [2]?
A: The IC50 was 0.0085 µM.

Q: Which results are given for `OC1(c2ccccc2)c2ccccc2C2=NCCN21` (stereo not given)?
A: IC50 [1]: 0.066 µM; IC50 [2]: 0.124 µM; Uptake/Binding ratio [3]: 1.9

Q: How did the IC50 [1] turn out when `CC1(C)CN2C(=N1)c1ccccc1C2(O)c1ccc(Cl)cc1` (stereo not given) was run?
A: Its IC50 is 0.0504 µM.

Q: And the IC50 [6]?
A: The IC50 was 0.106 µM.

Q: For `OC1(c2ccc(Cl)cc2)c2cc(Cl)c(Cl)cc2C2=NCCN21` (stereo not given), which IC50 [1] is on record?
A: The IC50 was 0.0136 µM.

Q: `OC1(c2ccccc2F)c2ccccc2C2=NCCCN21` (stereo not given) was tested. Which IC50 [1] did it give?
A: The IC50 was 0.0232 µM.

Q: And the IC50 [2]?
A: The IC50 was 0.089 µM.

Q: What about the Uptake/Binding ratio [3] of the same compound?
A: Its Uptake/Binding ratio is 3.8.

Q: With `OC1(c2cccc(Cl)c2)c2ccccc2C2=NCCN21` (stereo not given) as the compound, how does the IC50 [1] read?
A: The IC50 was 0.0043 µM.

Q: And the IC50 [2]?
A: Its IC50 is 0.0092 µM.

Q: And the Uptake/Binding ratio [3]?
A: Its Uptake/Binding ratio is 2.1.

Q: Which inhibition [7] does the source give for `OC1(c2ccc(Cl)cc2)c2ccccc2C2=NCCN21` (stereo not given) [MAZINDOL] here?
A: Its inhibition is 60%.

Q: What about the IC50 [8] of the same compound?
A: Its IC50 is 0.231 µM.

Q: `OC1(c2ccc(Br)cc2)c2ccccc2C2=NCCN21` (stereo not given) was tested. Which IC50 [1] did it give?
A: The IC50 was 0.0026 µM.

Q: What about the IC50 [2] of the same compound?
A: Its IC50 is 0.0086 µM.

Q: What about the Uptake/Binding ratio [3] of the same compound?
A: The Uptake/Binding ratio was 3.3.

Q: `OC1(c2ccccc2)c2cc(F)ccc2C2=NCCN21` (stereo not given) was tested. Which IC50 [1] did it give?
A: Its IC50 is 0.0297 µM.

Q: What about the IC50 [2] of the same compound?
A: Its IC50 is 0.078 µM.

Q: What about the Uptake/Binding ratio [3] of the same compound?
A: The Uptake/Binding ratio was 2.6.

Q: For `OC1(c2ccc(Cl)cc2)c2cc(F)ccc2C2=NCCN21` (stereo not given), which IC50 [1] is on record?
A: Its IC50 is 0.0065 µM.

Q: And the IC50 [2]?
A: Its IC50 is 0.015 µM.

Q: And the Uptake/Binding ratio [3]?
A: The Uptake/Binding ratio was 2.3.

Q: Which IC50 [1] does the source give for `OC1(c2ccccc2)c2ccccc2C2=NCCCN21` (stereo not given) here?
A: Its IC50 is 0.0058 µM.

Q: And the IC50 [2]?
A: The IC50 was 0.018 µM.

Q: What about the Uptake/Binding ratio [3] of the same compound?
A: The Uptake/Binding ratio was 3.1.

Q: What does the source list for `OC1(c2cccc(F)c2)c2ccccc2C2=NCCCN21` (stereo not given)?
A: IC50 [1]: 0.002 µM; IC50 [2]: 0.0031 µM; Uptake/Binding ratio [3]: 1.6

Q: With `OC1(c2cccc(Cl)c2)c2ccccc2C2=NCCCN21` (stereo not given) as the compound, how does the IC50 [1] read?
A: Its IC50 is 0.001 µM.

Q: What about the IC50 [2] of the same compound?
A: The IC50 was 0.0013 µM.

Q: And the Uptake/Binding ratio [3]?
A: Its Uptake/Binding ratio is 1.3.

Q: Which IC50 [1] does the source give for `OC1(c2ccc(F)cc2)c2ccccc2C2=NCCN21` (stereo not given) here?
A: The IC50 was 0.0133 µM.

Q: What about the IC50 [2] of the same compound?
A: The IC50 was 0.0254 µM.

Q: What about the Uptake/Binding ratio [3] of the same compound?
A: The Uptake/Binding ratio was 1.9.

Q: For `OC1(c2ccccc2Cl)c2ccccc2C2=NCCN21` (stereo not given), which IC50 [1] is on record?
A: Its IC50 is 0.294 µM.

Q: And the IC50 [2]?
A: The IC50 was 0.77 µM.

Q: What about the Uptake/Binding ratio [3] of the same compound?
A: The Uptake/Binding ratio was 2.6.

Q: `CC1(C)CN=C2c3ccccc3C(O)(c3ccc(Cl)cc3)N2C1` (stereo not given) was tested. Which IC50 [1] did it give?
A: Its IC50 is 0.0063 µM.

Q: And the IC50 [2]?
A: The IC50 was 0.0017 µM.

Q: What about the Uptake/Binding ratio [3] of the same compound?
A: The Uptake/Binding ratio was 0.3.

Q: With `OC1(c2ccc(Cl)cc2)c2ccccc2C2=NCCCCN21` (stereo not given) as the compound, how does the IC50 [1] read?
A: Its IC50 is 0.0015 µM.

Q: And the IC50 [2]?
A: Its IC50 is 0.0034 µM.

Q: What about the Uptake/Binding ratio [3] of the same compound?
A: The Uptake/Binding ratio was 2.3.

Q: What about the IC50 [5] of the same compound?
A: Its IC50 is 1.25 µM.
